The record followed here is article PMC11809490 (RSC Advances, 2025).

Where two headings read alike, the source gives them in different places.

Common to all, as to type: cell-based, human
In data set [1] the test system is PC3. In words: MTT assay, cytotoxicity. To be noted: read-out: IC50 PC3. The procedure, abridged: (§1)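 Cells in medium with 10% FBS, streptomycin and penicillin; 5000 cells per well. After 12 h, test compounds added at 0.1–40 μM, with 0.1% DMSO as vehicle, for 48 h. Then serum-free medium and MTT (5 mg mL−1) at 4:1 for 4 h at 37 °C. Formazan dissolved in DMSO, absorbance at 570 nm, normalized to DMSO control. IC50 from sigmoidal variable-slope nonlinear regression.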

Data set [2] deals with C4-2. Put plainly: MTT assay, cytotoxicity.
Data set [3] has as its system MCF7. In words: MTT assay, cytotoxicity. As to conditions: read-out: IC50 MCF7. A digest of the protocol: as §1
Data set [4] deals with prostate, breast, epithelial cancer cells. Put plainly: MTT assay, all tested cancer cell lines together. A digest of the protocol:
as §1

The subject of data set [5] is HEK293. In words: MTT assay, cytotoxicity to normal cells. As to conditions: read-out: IC50 HEK293. A digest of the protocol:
as §1

Data set [6] has as its system 22Rv1. Put plainly: MTT assay, cytotoxicity. As to conditions: read-out: IC50 22Rv1. The procedure, abridged:
as §1

Data set [7] concerns MIAPACA. Put plainly: MTT assay, cytotoxicity. As to conditions: read-out: IC50 MIAPACA, 48 h treatment, 0.1-40 μM. The procedure, abridged:
as §1

[8] abbreviates: Homo sapiens, C4-2, 48 h, read-out: IC50 C4-2, MTT, 48 h treatment, 0.1-40 μM.
Where [9] appears, read: read-out: IC50 C4-2, MTT, 48 h treatment, 0.1-40 μM.
Where [10] appears, read: normal human kidney cells, MTT, 48 h.

In the case of `CCn1cc(C=C(C#N)C(=O)c2c[nH]c3cc(OC)ccc23)c2ccccc21` [21f, 3-(1-Ethyl-1H-indol-3-yl)-2-(6-methoxy-1H-indole-3-carbonyl)acrylonitrile], the IC50 in data set [1] (Homo sapiens, PC-3, 48 h) was 24 µM; in data set [2] (setting [8]), 12.5 µM; in data set [3] (Homo sapiens, MCF7, 48 h), 37 µM; in data set [5] (Homo sapiens, HEK293, 48 h), 40 µM; in data set [6] (Homo sapiens, 22Rv1, 48 h), > 40 µM. Besides, in data set [4], the “cytotoxicity against the tested cancer cells, in words (SAR)” value (“cytotoxicity” below) was “reduced activity”.
For the compound `COc1cc2[nH]cc(C(=O)C(C#N)=Cc3cn(C)c4ccccc34)c2cc1OC` [21n, 2-(5,6-Dimethoxy-1H-indole-3-carbonyl)-3-(1-methyl-1H-indol-3-yl)acrylonitrile], the concentration for half-maximal inhibition (IC50) in data set [1] (Homo sapiens, PC-3, 48 h) was 7.1 µM; in data set [2] (setting [8]), 1.02 µM; in data set [3] (Homo sapiens, MCF7, 48 h) it was 5.61 µM; in data set [5] (Homo sapiens, HEK293, 48 h) it was > 40 µM; in data set [6] (Homo sapiens, 22Rv1, 48 h), 20.5 µM. Besides, in data set [4], the “cytotoxicity” value is “improved the selectivity against prostate cancer cell lines”.
Consider `COc1ccc(C=C(C#N)C(=O)c2c[nH]c3ccccc23)cc1OC` [21r, 3-(3,4-Dimethoxyphenyl)-2-(1H-indole-3-carbonyl)acrylonitrile], for which the half-inhibitory concentration (IC50) is 25 µM in data set [1] (Homo sapiens, PC-3, 48 h); > 40 µM in data set [2] (setting [8]); > 40 µM in data set [3] (Homo sapiens, MCF7, 48 h); 31 µM in data set [5] (Homo sapiens, HEK293, 48 h); 34 µM in data set [6] (Homo sapiens, 22Rv1, 48 h). In data set [4], the “cytotoxicity” value was “detrimental for the activity”.
Consider `CCCOc1ccc2[nH]cc(C(=O)C(C#N)=Cc3cn(C)c4ccccc34)c2c1` [21k, 3-(1-Methyl-1H-indol-3-yl)-2-(5-propoxy-1H-indole-3-carbonyl)acrylonitrile], for which the half-maximal inhibitory concentration (IC50) in data set [1] (Homo sapiens, PC-3, 48 h) was 16.1 µM; in data set [2] (setting [8]) it was 13.8 µM; in data set [3] (Homo sapiens, MCF7, 48 h), 18.6 µM; in data set [5] (Homo sapiens, HEK293, 48 h), 39.8 µM; in data set [6] (Homo sapiens, 22Rv1, 48 h), 28 µM.
“2-(5-Isopropoxy-1H-indole-3-carbonyl)-3-(1-methyl-1H-indol-3-yl)acrylonitrile [21m]”: the IC50 in data set [1] (MTT, 48 h treatment, 0.1-40 μM) is 11.7 µM; in data set [2] (setting [9]), 17.6 µM; in data set [7], 1.6 µM; in data set [3] (MTT, 48 h treatment, 0.1-40 μM), 2.98 µM; in data set [5] (setting [10]), > 40 µM; in data set [6] (MTT, 48 h treatment, 0.1-40 μM), 16.4 µM.
Consider `COc1cc2[nH]cc(C(=O)C(C#N)=Cc3cn(Cc4ccc(Cl)cc4)c4ccccc34)c2cc1OC` [21p, 3-(1-(4-Chlorobenzyl)-1H-indol-3-yl)-2-(5,6-dimethoxy-1H-indole-3-carbonyl)-acrylonitrile], for which the concentration for half-maximal inhibition (IC50) in data set [1] (Homo sapiens, PC-3, 48 h) is > 40 µM; in data set [2] (setting [8]), 31 µM; in data set [3] (Homo sapiens, MCF7, 48 h), > 40 µM; in data set [5] (Homo sapiens, HEK293, 48 h), > 40 µM; in data set [6] (Homo sapiens, 22Rv1, 48 h), > 40 µM. Moreover, the “cytotoxicity” value in data set [4] is listed as “detrimental for the activity”.
Take `COc1ccc(C=C(C#N)C(=O)c2c[nH]c3ccccc23)cc1` [21q, 2-(1H-Indole-3-carbonyl)-3-(4-methoxyphenyl)acrylonitrile]: the IC50 in data set [1] (Homo sapiens, PC-3, 48 h) was 37 µM; in data set [2] (setting [8]) it was > 40 µM; in data set [3] (Homo sapiens, MCF7, 48 h), 25 µM; in data set [5] (Homo sapiens, HEK293, 48 h), > 40 µM; in data set [6] (Homo sapiens, 22Rv1, 48 h) it was 28 µM. Further, in data set [4], the “cytotoxicity” value was “detrimental for the activity”.
For `COc1ccc2c(C(=O)C(C#N)=Cc3cn(C)c4ccccc34)c[nH]c2c1` [21e, 2-(6-Methoxy-1H-indole-3-carbonyl)-3-(1-methyl-1H-indol-3-yl)acrylonitrile], the 50% inhibitory concentration (IC50) is 7.61 µM in data set [1] (Homo sapiens, PC-3, 48 h); 15.7 µM in data set [2] (setting [8]); 12.5 µM in data set [3] (Homo sapiens, MCF7, 48 h); > 40 µM in data set [5] (Homo sapiens, HEK293, 48 h); 28 µM in data set [6] (Homo sapiens, 22Rv1, 48 h). The “cytotoxicity” value in data set [4] is on record as “reduced activity”.
As for `CCOc1ccc2[nH]cc(C(=O)C(C#N)=Cc3cn(CC)c4ccccc34)c2c1` [21i, 2-(5-Ethoxy-1H-indole-3-carbonyl)-3-(1-ethyl-1H-indol-3-yl)acrylonitrile], the IC50 is 2.63 µM in data set [1] (Homo sapiens, PC-3, 48 h); 2.2 µM in data set [2] (setting [8]); 7.38 µM in data set [3] (Homo sapiens, MCF7, 48 h); > 40 µM in data set [5] (Homo sapiens, HEK293, 48 h); 8.9 µM in data set [6] (Homo sapiens, 22Rv1, 48 h). Also, the “cytotoxicity” value in data set [4] was “significantly enhanced cytotoxicity”.
On to `CCn1cc(C=C(C#N)C(=O)c2c[nH]c3ccc(OC)cc23)c2ccccc21` [21d, 3-(1-Ethyl-1H-indol-3-yl)-2-(5-methoxy-1H-indole-3-carbonyl)acrylonitrile], for which the 50% inhibitory concentration (IC50) in data set [1] (Homo sapiens, PC-3, 48 h) is > 40 µM; in data set [2] (setting [8]) it was 8 µM; in data set [3] (Homo sapiens, MCF7, 48 h), 10.9 µM; in data set [5] (Homo sapiens, HEK293, 48 h), 39.2 µM; in data set [6] (Homo sapiens, 22Rv1, 48 h) it was 25 µM.
As to `CCn1cc(/C=C(\C#N)C(=O)c2c[nH]c3ccccc23)c2ccccc21` [21a, (E)-3-(1-Ethyl-1H-indol-3-yl)-2-(1H-indole-3-carbonyl)acrylonitrile], the half-maximal inhibitory concentration (IC50) in data set [1] (Homo sapiens, PC-3, 48 h) was 13 µM; in data set [2] (setting [8]) it was 3.9 µM; in data set [3] (Homo sapiens, MCF7, 48 h), 10.2 µM; in data set [5] (Homo sapiens, HEK293, 48 h), > 40 µM; in data set [6] (Homo sapiens, 22Rv1, 48 h) it was > 40 µM.
With `COc1ccc2[nH]cc(C(=O)C(C#N)=Cc3cn(C)c4ccccc34)c2c1` [21c, 2-(5-Methoxy-1H-indole-3-carbonyl)-3-(1-methyl-1H-indol-3-yl)acrylonitrile], the half-maximal inhibitory concentration (IC50) in data set [1] (Homo sapiens, PC-3, 48 h) was 15.5 µM; in data set [2] (setting [8]), 7.5 µM; in data set [3] (Homo sapiens, MCF7, 48 h), 25.3 µM; in data set [5] (Homo sapiens, HEK293, 48 h) it was > 40 µM; in data set [6] (Homo sapiens, 22Rv1, 48 h) it was 1.23 µM.
`CCn1cc(C=C(C#N)C(=O)c2c[nH]c3cc(OC)c(OC)cc23)c2ccccc21` [21o, 2-(5,6-Dimethoxy-1H-indole-3-carbonyl)-3-(1-ethyl-1H-indol-3-yl)acrylonitrile]: the half-inhibitory concentration (IC50) is 19 µM in data set [1] (Homo sapiens, PC-3, 48 h); 5.9 µM in data set [2] (setting [8]); 31.5 µM in data set [3] (Homo sapiens, MCF7, 48 h); > 40 µM in data set [5] (Homo sapiens, HEK293, 48 h); 26 µM in data set [6] (Homo sapiens, 22Rv1, 48 h). Also, the “cytotoxicity” value in data set [4] is “improved the selectivity against prostate cancer cell lines”.
In the case of `COc1ccc2c(C(=O)C(C#N)=Cc3cn(Cc4ccc(Cl)cc4)c4ccccc34)c[nH]c2c1` [21g, 3-(1-(4-Chlorobenzyl)-1H-indol-3-yl)-2-(6-methoxy-1H-indole-3-carbonyl)acrylonitrile], the concentration for half-maximal inhibition (IC50) in data set [1] (Homo sapiens, PC-3, 48 h) is 14.3 µM; in data set [2] (setting [8]) it was 13.3 µM; in data set [3] (Homo sapiens, MCF7, 48 h) it was 10.5 µM; in data set [5] (Homo sapiens, HEK293, 48 h) it was > 40 µM; in data set [6] (Homo sapiens, 22Rv1, 48 h) it was 34 µM. Moreover, the “cytotoxicity” value in data set [4] is listed as “reduced activity”.
Take “3-(1-Ethyl-1H-indol-3-yl)-2-(5-isopropoxy-1H-indole-3-carbonyl)acrylonitrile [21l]”: the 50% inhibitory concentration (IC50) was 4.6 µM in data set [1] (MTT, 48 h treatment, 0.1-40 μM); 26.4 µM in data set [2] (setting [9]); 37.6 µM in data set [7]; 7.95 µM in data set [3] (MTT, 48 h treatment, 0.1-40 μM); 37.9 µM in data set [5] (setting [10]); 2.5 µM in data set [6] (MTT, 48 h treatment, 0.1-40 μM).
In the case of `CCOc1ccc2[nH]cc(C(=O)C(C#N)=Cc3cn(C)c4ccccc34)c2c1` [21h, 2-(5-Ethoxy-1H-indole-3-carbonyl)-3-(1-methyl-1H-indol-3-yl)acrylonitrile], the IC50 in data set [1] (Homo sapiens, PC-3, 48 h) was found to be 27.3 µM; in data set [2] (setting [8]), 10 µM; in data set [3] (Homo sapiens, MCF7, 48 h), 16.8 µM; in data set [5] (Homo sapiens, HEK293, 48 h), 40 µM; in data set [6] (Homo sapiens, 22Rv1, 48 h), 5.23 µM. The “cytotoxicity” value in data set [4] is “significantly enhanced cytotoxicity”.
`N#CC(=Cc1cn(Cc2ccc(Cl)cc2)c2ccccc12)C(=O)c1c[nH]c2ccccc12` [21b, 3-(1-(4-Chlorobenzyl)-1H-indol-3-yl)-2-(1H-indole-3-carbonyl)acrylonitrile]: the IC50 in data set [1] (Homo sapiens, PC-3, 48 h) stood at 10.6 µM; in data set [2] (setting [8]) it was 13.5 µM; in data set [3] (Homo sapiens, MCF7, 48 h), 6.9 µM; in data set [5] (Homo sapiens, HEK293, 48 h) it was 40 µM; in data set [6] (Homo sapiens, 22Rv1, 48 h), 21.5 µM. The “cytotoxicity” value in data set [4] is listed as “moderate activity”.
